# miR-122 sensor – miR-122 Renilla sensor signal increase in Huh7, primary screen, miR-122 inhibitor project, cell-based, single point, plate reader | Huh7 miR-122 Renilla luciferase sensor, 48 h; neutral wells = 0, positive control = 100 | activation (reporter increase), % at 12.5 µM | 340,000 tested, 0.3% active;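 active = mean replicate activation score at least 90 and every replicate individually at or above 90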;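 also: higher luciferase means less miR-122 activity so hits act as miR-122 inhibitors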
# Env fusion inh – inhibitors of HIV-1 Env-driven cell-cell fusion, primary screen, HeLa-JRFL effector, CEM21 target cells, luciferase; inhibition, % at 12.3 µM; 360,000 tested, 1.1% active;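 active = mean replicate inhibition score of at least 50 and every replicate individually at or above 50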;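 also: 0% = plate neutral controls and 100% = maraviroc near 300 nM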
# rRNA inh HTS – reduced GFP signal of wild-type E. coli, primary screen, bacterial rRNA inhibitor project, GFP/RFP fluorescence, OD600, single point | E. coli WT GFP vs humanized-ribosome RFP mutants, 24 h; active compounds read low; DMSO median 0, no signal -100 | GFP signal change (wild-type ribosome), % (no concentration beside the values) | 350,000 tested, 1.6% active | AID 720706, 2013;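 active = significant combined selectivity score with lowered wild-type GFP, culture density cut under 30%, mutant RFP and density less affected; inactive = any of these conditions unmet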
# Cneo AK release – Cryptococcus neoformans cell lysis inducers, primary screen, AK release luminescence, single concentration; lysis activity, % at 15 µM; 360,000 tested, 0.2% active; AID 651654, 2012; C. neoformans lysis, adenylate kinase release luminescence, 4 h; normalised: neutral wells 0, clomiphene wells 100;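 active = mean lysis activity across replicates of at least 80%, whatever share of replicates individually reach that level; inactive = mean lysis activity below 80%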
#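 read-out = cell lysis signal | test system = log-phase Cryptococcus neoformans yeast cells | input = cells at 5 × 10^6 per mL | medium = fresh YPD growth medium | signal = luminescent adenylate kinase detection reagent | timing = 4 h at 37 °C static, read 1 h later | dosing = single dose | controls = Clomiphene as positive lysis control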
# GSIS activator – GLuc luminescence reporter in INS-1E cells, primary screen for activators of glucose-dependent secretion of insulin. INS-1E GLuc reporter insulin secretion, 2-3 h. activation, % at 16.6 µM. 370,000 tested, 0.61% active;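 active = lowest replicate activation of at least 40%, so every replicate reaches that level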;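 also: 0% = median of neutral control wells and 100% = median of IBMX positive control wells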
# F508del corr – F508del CFTR correction, initial screen, CFBE line, single point. activity (quench increase), % at 7.58 µM. AID 720511, 2013. CFBE cells, YFP halide quenching; stimulated with forskolin plus potentiator P3; % fluorescence drop versus neutral controls. 350,000 tested, 0.36% active;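 active = mean added fluorescence quench of at least 8% versus neutral control, with both replicates also reaching 8%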;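 also: cells transiently co-express mutant CFTR-F508del with the halide-sensitive YFP; corrector assay measuring rescue of mutant channel to the surface after 24 h compound exposure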
# * = called active by the depositor; i = inactive; nt = no result shown; [ ] = another dose, or the depositor's remark. Shown are actives, neighbours in structure and some others; about 3.1% of the full set was active somewhere.
SMILES,miR-122 sensor,Env fusion inh,rRNA inh HTS,Cneo AK release,GSIS activator,F508del corr
C[C@]12CCC3[C@@H](CC[C@H]4C[C@@H](O)CC[C@]34C)C1CCC2=O (stereo partly specified),-4.8,8.2,-19.1,-1.2,0.9,-4.9
O=[N+]([O-])c1ccccc1-c1cc(-c2ccccc2)cc(-c2ccccc2)[n+]1Cc1ccccc1Cl,nt,61.1*,-53.3,nt,-5.1,-5.4
COc1ccc(-c2ccc([C@@H]3[C@@H](CO)N4CCCCN(C(=O)Cc5ccccc5)C[C@H]34)cc2)cc1,-2.7[16.7 µM],nt,-58.0,1.1,6.5,-0.5
CC(O)C1C=CC=CC(=O)OC2CC3OC4C5OC5(C)CCC4(COC(=O)C4OC4(C)C(O)CO1)C2(C)C31CO1 (stereo unspecified),nt,53.0,4.8,nt,-19.1,-3.6
O=C(Cc1cccnc1)N1CCCCN2[C@H](CO)[C@@H](c3ccc(C#CC4CCCC4)cc3)[C@H]2C1,-3.2[16.7 µM],nt,-59.5,4.5,13.4,-0.7
C[C@]12CCC3C(CC[C@H]4C[C@@H](O)CC[C@]34C)C1C[C@@H](O)C2=O (stereo partly specified),-6.3,-22.7,-23.3*,0.2,nt,3.0
CCC(C)C1NC(=O)C(NC(=O)C(CC(C)C)N(C)C(=O)C2CCCN2C(=O)C(C)O)C(C)OC(=O)C(Cc2ccc(OC)cc2)N(C)C(=O)C2CCCN2C(=O)C(CC(C)C)NC(=O)[C@H](C)C(=O)[C@H](C(C)C)OC(=O)CC1O (stereo partly specified),-13.7,82.7*,4.5,nt,-19.3,-8.9
CCCCn1nnnc1C(CCSC)N1CCC(n2c(=O)[nH]c3ccccc32)CC1 (stereo unspecified),8.1,1.1,-2.7,-24.5,-7.9,4.8
CC(=O)N1C[C@@H]2C(c3ccccc3)[C@H](C1)N2C (stereo partly specified),nt,nt,0.9,nt,-8.5,nt
CC1=NCCc2c1[nH]c1cc(O)ccc21,2.6,-6.4,nt,1.0,10.5,31.7*
COc1ccccc1N1CCN(Cc2ccccc2Cl)CC1,-2.5,-34.9,nt,-3.8,nt,nt
O=C(CNC(=O)OCc1ccccc1)Nc1ccc(Br)cc1C(=O)c1ccccc1,40.0,59.2*,nt,5.0,nt,nt
CN(C)C(=O)Oc1ccc([N+](=O)[O-])cc1,-5.7,-8.2,-1.4,nt,1.9,-0.6
CC1=CC2OC3CC4OC(=O)C=CC=CC(C(C)O)OCC(O)C(C)CC(=O)OCC2(CC1O)C4(C)C31CO1 (stereo unspecified),-1.2,82.6*,4.0,nt,-33.9,1.6
CC(C)CC#Cc1ccc([C@@H]2[C@H](CO)N3CCCCN(C(=O)Cc4ccccn4)C[C@@H]23)cc1,-6.5[16.7 µM],nt,-1.8,2.4,-13.3,-0.4
NC(Cc1ccccc1)c1nc2ccccc2[nH]1 (stereo unspecified),nt,-18.8,7.4,-0.6,1.4,-0.7
C#CC1(O)C=CC2C3CCC4=CC(=O)CCC4C3CCC21CC (stereo unspecified),-8.1,-32.9,-20.2*,1.2,-17.0,3.2
C/C=C/c1ccc(C2[C@@H]3CN(C(C)=O)C[C@H]2N3)cc1 (stereo partly specified),nt,nt,6.6,nt,4.1,-2.0
CC[C@@]1(O)C(=O)OCc2c1cc1n(c2=O)Cc2cc3c(NC(=O)CN)cccc3nc2-1,nt,68.9*,14.4,-1.4,6.0,-0.9
O=C(CNC(=O)OCc1ccccc1)NCC(=O)Nc1ccc(Br)cc1C(=O)c1ccccc1,-4.7,9.8,nt,nt,10.5,nt
O=C(O)[C@@H]1[C@@H](CO)[C@@H]2Cn3c(ccc(C4=CCCCC4)c3=O)[C@H]1N2C(=O)Cc1ccccn1,nt,6.1[16.7 µM],0.1,51.5,5.5,nt
CC(=O)OC1C(O)C(C)OC(OC2C(OC(=O)C3CCC4C(C3)OC3(CC(OC(=O)/C=C/c5ccccc5)C(C)CO3)C43CO3)OC(C)C(O)C2OC(C)=O)C1O (stereo unspecified),-14.2,72.2*,nt,nt,-23.1,-6.7
CC1CCCN(c2ccc(C(=O)N3CCC4(CC3)OCCO4)cc2[N+](=O)[O-])C1 (stereo unspecified),20.7,-4.0,-29.5*,-1.3,-6.1,-0.6
COc1ccc(-c2cc(=O)c3c(OC)c(OC)c(OC)cc3o2)cc1,-21.3,nt,-30.1*,-0.3,-12.9,-0.6
CCOC(=O)[C@]12Cc3ccccc3[C@H]1N(C(C)C)C(=O)c1cc(OC)ccc12,nt,18.6,-42.9,nt,59.4,-1.2
SMILES,miR-122 sensor,Env fusion inh,rRNA inh HTS,Cneo AK release,GSIS activator,F508del corr
COc1ccccc1N1CCN(Cc2ccc(Br)cc2)CC1,-1.0,-9.4,-28.0*,-2.7,-4.1,-6.4
CN1[C@@H]2CN(CC3CC3)C[C@H]1C2c1ccc(Br)cc1 (stereo partly specified),nt,nt,-7.1,nt,-17.5,nt
COC(=O)[C@H]1[C@H](CO)[C@H]2Cn3c(ccc(-c4ccncc4)c3=O)[C@@H]1N2S(=O)(=O)c1ccccc1F,-6.6[16.7 µM],nt,1.3,0.8,6.0,0.3
COC(=O)[C@@H]1[C@@H](CO)[C@@H]2Cn3c(ccc(-c4ccncc4)c3=O)[C@H]1N2S(=O)(=O)c1ccccc1F,7.5[16.7 µM],nt,2.7,-1.2,5.0,0.0
O=c1[nH]c2cc(Cl)ccc2n1C1CCN(Cc2ccc(-c3nc4ccc(F)cc4nc3-c3ccccc3)cc2)CC1,nt,3.0,11.8,nt,-17.3,-1.1
COC(=O)c1c(C)n(Cc2ccccc2)c2ccc(O)cc12,0.2,35.8,-31.5,-8.2,1.9,0.6
CN(C)C(=O)Oc1c(Cl)cc(Cl)c2ccccc12,-3.1,nt,nt,1.7,nt,nt
COc1ccc(C#Cc2ccc([C@H]3[C@H]4CN(C(=O)Cc5ccncc5)CCCCN4[C@H]3CO)cc2)cc1,-13.5[16.7 µM],nt,6.9,53.6,6.3,4.7
C[C@]12CCC3C(CCC4=C/C(=N/OCC(=O)NC(CCC(=O)O)C(=O)O)CC[C@@]43C)C1CCC2O (stereo partly specified),-9.2,-31.6,6.4,-0.4,44.1*,-0.4
Nc1ccc(Cl)c(Cl)c1,1.6,nt,3.7,2.5,2.2,12.3*
O=C(Cc1cccnc1)N1CCCCN2[C@H](CO)[C@@H](c3ccc(C#CC4CC4)cc3)[C@@H]2C1,2.6[16.7 µM],nt,nt,0.4,nt,-2.2
NC(Cc1nc2ccccc2[nH]1)c1ccc(Cl)cc1 (stereo unspecified),-8.8,-359.9,-45.4*,-22.0,-5.3,-1.5
CCCCCCC(=O)N/N=C/c1c(O)n(C(C)CC)c(=S)[nH]c1=O (stereo unspecified),-0.6,8.2,-22.8*,-2.0,-5.2,4.4
COc1ccc(-n2c(-c3ccc(C)cc3)nc3ccccc3c2=O)cc1,nt,-7.6,-26.8*,nt,nt,0.5

# Compound activity (PubChem)
